Experimental data from PubChem BioAssay.
Active and inactive are the calls of the source.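 The calls were made as follows, unless noted: active = viability loss from added drug above about 55%, and viability with drug at most 40%, in both replicates (limit read from the data, passing the limit was not always enough); inconclusive = both conditions met in only one replicate; inactive = neither replicate meets both conditions.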

What was measured:
[1] = Her2 expression decrease, cell viability multiplex – SKBR3 breast tumor cells, AlphaScreen, ATP viability, primary screen (AID 461;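 active = Her2 level under about 52% in both replicate screens, with viability over 70% of control, limit read from the data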;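 as to Her2 level: lower value means less Her2 protein in the cells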;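 as to viability: percent of carrier control wells set as 100% viability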); details: SKBR3 Her2 protein level, 18-24 h, measured here: SKBR3 viability, ATP luminescence, at 10 µM
[2] = molecular target: Receptor tyrosine-protein kinase erbB-2 (Homo sapiens) (UniProt P04626); test: as above; details: 18-24 h, at 10 µM, stronger effect = lower value
[3] = reduced viability of SK-BR-3 breast cancer cells – cell-based, 24 h, human, pilot screen (AID 572;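 active = viability at or below 10% of carrier control in both of two separate runs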;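 also: compound exposure lasted between 18 and 24 h rather than exactly 24 h; 100% = carrier-treated control wells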); details: SK-BR-3 viability, CellTiter-Glo luminescence, at 10 µM, stronger effect = lower value
[4] = HUVEC growth inhibition – cell-based, human, primary screen (AID 575;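 active = viability at or below 30% in both replicate assays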;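 also: 100% = median of untreated cell wells with 0.1% DMSO on each plate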); details: HUVEC proliferation, CellTiter-Glo luminescence, 72 h; at 10 µM; stronger effect = lower value
Procedure, shortened: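 system = HUVEC primary cells | amount = 1250 cells/well | buffer or medium = supplemented EBM, 2% fetal bovine serum | dosing = single-point 10 µM, DMSO 0.1% final | times = 72 h compound incubation | detection = CTG luminescence | read-out = % viability relative to median vehicle-well signal on each plate | control set = vehicle and MePR control wells | format = collagen-coated 384-well format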

[5] = H69AR cell proliferation blockers – human, duplicate replicates, primary screen (AID 580;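 active = viability at or under a set limit in both replicates, limit being median viability minus 3 SD, cut at about 48% in these data, passing the limit was not always enough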;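 also: 100% = mean luminescence of untreated wells and 0% = no signal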); details: H69AR lung tumor cells viability, ATP luminescence, 72 h; at 10 µM; stronger effect = lower value
[6] = MRP1 drug-resistance reversers in H69AR cells – cell-based, doxorubicin co-treatment, pilot screen (AID 601); details: CellTiter-Glo, 72 h, at 10 µM; for differential viability (reversal): stronger effect = higher value
[7] = yeast transport mutant growth inhibition pilot in 384-well plates, post-Golgi transport modulator project (AID 636; in the data active = inhibition above about 31%); details: absorbance 615 nm, about 18 h, stronger effect = higher value
[8] = growth suppression of yeast trafficking mutant, preliminary HTS, modulators of trafficking downstream of Golgi apparatus project, 1536-format plate, OD 615 nm (AID 637; in the data active = inhibition above about 30%); details: yeast transport mutant growth, absorbance 615 nm, 18 h; stronger effect = higher value
[9] = H69AR cells + 2 uM doxorubicin, measured here: viability with 2 uM doxorubicin, stronger effect = lower value
[10] = H69AR cells, compound alone cytotoxicity

Receptor tyrosine-protein kinase erbB-2 (Homo sapiens), sequence (P04626 whole entry, looked up): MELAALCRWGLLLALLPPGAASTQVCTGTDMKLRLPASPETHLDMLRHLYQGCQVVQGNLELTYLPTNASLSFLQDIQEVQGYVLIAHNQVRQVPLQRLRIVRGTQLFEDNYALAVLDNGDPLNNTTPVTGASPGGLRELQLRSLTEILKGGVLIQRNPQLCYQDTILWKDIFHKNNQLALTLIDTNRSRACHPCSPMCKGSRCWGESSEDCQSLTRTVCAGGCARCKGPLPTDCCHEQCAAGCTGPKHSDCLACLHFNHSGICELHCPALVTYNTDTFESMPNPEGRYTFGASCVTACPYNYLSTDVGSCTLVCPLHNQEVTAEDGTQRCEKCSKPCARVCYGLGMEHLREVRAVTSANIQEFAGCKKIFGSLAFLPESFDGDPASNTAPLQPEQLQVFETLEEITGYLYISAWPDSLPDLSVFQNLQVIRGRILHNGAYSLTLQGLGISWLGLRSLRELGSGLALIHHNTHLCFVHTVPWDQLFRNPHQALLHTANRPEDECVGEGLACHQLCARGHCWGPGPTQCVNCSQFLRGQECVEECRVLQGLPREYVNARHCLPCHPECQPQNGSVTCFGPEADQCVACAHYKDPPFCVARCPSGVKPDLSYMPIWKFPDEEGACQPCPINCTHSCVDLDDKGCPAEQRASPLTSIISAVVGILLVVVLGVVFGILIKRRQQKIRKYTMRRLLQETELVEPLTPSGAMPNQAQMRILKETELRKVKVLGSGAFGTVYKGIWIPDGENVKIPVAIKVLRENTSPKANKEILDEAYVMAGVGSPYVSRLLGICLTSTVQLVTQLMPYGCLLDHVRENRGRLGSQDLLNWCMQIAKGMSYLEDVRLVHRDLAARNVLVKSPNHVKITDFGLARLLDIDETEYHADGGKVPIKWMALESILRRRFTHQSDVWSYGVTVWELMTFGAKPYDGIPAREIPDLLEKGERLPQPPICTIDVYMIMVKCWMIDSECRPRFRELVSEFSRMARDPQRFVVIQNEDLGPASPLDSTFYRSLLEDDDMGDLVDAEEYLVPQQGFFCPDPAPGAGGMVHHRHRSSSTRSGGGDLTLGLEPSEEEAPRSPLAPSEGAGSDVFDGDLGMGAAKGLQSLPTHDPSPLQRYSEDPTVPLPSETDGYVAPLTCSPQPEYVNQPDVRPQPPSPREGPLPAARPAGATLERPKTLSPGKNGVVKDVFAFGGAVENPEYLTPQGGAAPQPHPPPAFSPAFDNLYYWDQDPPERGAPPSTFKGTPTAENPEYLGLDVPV

Compound | viability [1] [%] | Her2 level [2] | viability [3] | viability [4] | viability [5] | differential viability (reversal) ([6]; H69AR cells + 2 uM doxorubicin) | viability [6, 9] [%] | viability [6, 10] [%] | inhibition [7] | inhibition [8]
CC1CCN(S(=O)(=O)c2ccc3[nH]cc(C(=O)NCCN4CCOCC4)c(=O)c3c2)CC1 | 108 | 104% (inactive) | 108% (inactive) | 94% (inactive) | 96.4% (inactive) | 2.28% (inactive) | 94.1 | 96.4 | -6.67% (inactive) | -3.06% (inactive)
CCNC(=O)N(C(=O)NCC)n1c(C)nnc1C | 100 | 90% (inactive) | 100% (inactive) | 105% (inactive) | 104% (inactive) | 18.7% (inactive) | 85.3 | 104 | -5.33% (inactive) | 1.48% (inactive)
Cc1ccc2oc(C(=O)Nc3c(C)n(C)n(-c4ccccc4)c3=O)c(C)c2c1 | 84.5 | 102% (inactive) | 84.5% (inactive) | 97.2% (inactive) | 104% (inactive) | 20.3% (inactive) | 83.6 | 104 | -7.4% (inactive) | -10.3% (inactive)
O=C(CSc1ncc(-c2ccc(F)cc2)[nH]1)N1CCCCC1 | 91 | 124% (inactive) | 91% (inactive) | 92.6% (inactive) | 91.3% (inactive) | 2.38% (inactive) | 89 | 91.3 | -2.95% (inactive) | 0% (inactive)
CCCCOc1ccccc1C(=O)NCCCC(=O)O | 92.5 | 80.5% (inactive) | 92.5% (inactive) | 95.4% (inactive) | 87.1% (inactive) | 7.52% (inactive) | 79.6 | 87.1 | -4.08% (inactive) | -0.55% (inactive)
Cc1nnc(SCc2ccccc2)n1N | 104 | 98% (inactive) | 104% (inactive) | 103% (inactive) | 99.6% (inactive) | 0.72% (inactive) | 98.9 | 99.6 | -0.67% (inactive) | -5.32% (inactive)
CC1CC(C)CN(CCCNC(=O)COc2cc(=O)n(C)c3ccccc23)C1 (stereo not given) | 90 | 88% (inactive) | 90% (inactive) | 85.3% (inactive) | 90.7% (inactive) | 16.5% (inactive) | 74.2 | 90.7 | -3.73% (inactive) | -4.59% (inactive)
CCn1c(SCC(=O)c2ccc3c(c2)OCCO3)nnc1-c1ccco1 | 102 | 95% (inactive) | 102% (inactive) | 111% (inactive) | 98.6% (inactive) | 0.66% (inactive) | 97.9 | 98.6 | -4% (inactive) | -0.65% (inactive)
COCCN1C(=O)C(=O)/C(=C(/O)c2ccc(OC(C)C)cc2)C1c1cccnc1 (stereo not given) | 94.5 | 86.5% (inactive) | 94.5% (inactive) | 89.7% (inactive) | 92.6% (inactive) | 5.24% (inactive) | 87.4 | 92.6 | -3.55% (inactive) | 3.33% (inactive)
Cn1c(C(=O)NCC2CCCO2)cc2c(=O)[nH]c3ccccc3c21 (stereo not given) | 81 | 98% (inactive) | 81% (inactive) | 108% (inactive) | 88.4% (inactive) | 4.57% (inactive) | 83.8 | 88.4 | -4.67% (inactive) | -7.05% (inactive)
CCCCP(=O)(CCCC)c1ccccc1C(=O)O | 110 | 104% (inactive) | 110% (inactive) | 90% (inactive) | 107% (inactive) | 12.9% (inactive) | 94.2 | 107 | 1.82% (inactive) | -2.46% (inactive)
CCNC(=O)CC1C(=O)N(c2ccc(F)cc2)C(=O)N1CCC(C)C (stereo not given) | 103 | 80.5% (inactive) | 103% (inactive) | 98.4% (inactive) | 92.9% (inactive) | 8.4% (inactive) | 84.5 | 92.9 | 0.66% (inactive) | -3.64% (inactive)
Cn1c(=O)oc2cc(S(=O)(=O)N3CCC(C(=O)Nc4ccc(OC(F)(F)F)cc4)CC3)ccc21 | 137 | 98.5% (inactive) | 137% (inactive) | 91.4% (inactive) | 33% (active) | -4.57% (inactive) | 37.5 | 33 | -5.92% (inactive) | 0.18% (inactive)
c1ccc(Cc2ccc(OCCn3cncn3)cc2)cc1 | 84 | 108% (inactive) | 84% (inactive) | 98.6% (inactive) | 95% (inactive) | 14.6% (inactive) | 80.4 | 95 | -3.92% (inactive) | -7.38% (inactive)
COc1ccc(Cn2nnnc2C(c2cc3cc(C)cc(C)c3[nH]c2=O)N2CCOCC2)cc1 (stereo not given) | 108 | 94.5% (inactive) | 108% (inactive) | 117% (inactive) | 99.4% (inactive) | 11.9% (inactive) | 87.4 | 99.4 | -7.47% (inactive) | 0.32% (inactive)
